Laboratory results taken from ChEMBL document CHEMBL1777724, “Discovery, design and synthesis of the first reported potent and selective sphingosine-1-phosphate 4 (S1P4) receptor antagonists” (Bioorg Med Chem Lett, 2011).
Calls of active or inactive are those of the source. The calls are words filed in the database; no cut-off is given here.

Columns and labels:
[1] = target: T1, Sphingosine 1-phosphate receptor 4 (Homo sapiens, UniProt O95977); assay: Antagonist activity at S1P4 receptor in human U2OS cells expressing EDG6-linked GAL4-VP16 transcription factor via TEV protease site/beta-arrestin/TEV protease fusion protein and beta-lactamase reporter gene assessed as beta-lactamase expression by FRET assay; assay type: functional, cell-based
T1 sequence (O95977 whole entry): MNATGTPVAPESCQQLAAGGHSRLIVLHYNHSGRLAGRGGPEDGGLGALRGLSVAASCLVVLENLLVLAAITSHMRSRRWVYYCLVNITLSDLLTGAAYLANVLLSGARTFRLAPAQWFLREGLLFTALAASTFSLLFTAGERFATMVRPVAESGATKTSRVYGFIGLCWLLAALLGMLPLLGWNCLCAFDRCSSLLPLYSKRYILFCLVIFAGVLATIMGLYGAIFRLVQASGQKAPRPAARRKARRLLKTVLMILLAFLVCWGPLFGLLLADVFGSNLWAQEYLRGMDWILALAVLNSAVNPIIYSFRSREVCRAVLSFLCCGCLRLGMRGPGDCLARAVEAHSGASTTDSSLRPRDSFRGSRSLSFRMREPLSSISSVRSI
Summary of the method: (§1)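 Cells co-express a beta-arrestin/TEV protease fusion protein and a beta-lactamase reporter gene under a UAS response element. Reporter expression was read as FRET of a cleavable, fluorogenic, cell-permeable beta-lactamase substrate. Compounds were tested at concentrations up to 25 μM. IC50 values are the mean of n = 3 determinations.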

[2] = target: T2, Sphingosine 1-phosphate receptor 2 (Homo sapiens, UniProt O95136); assay: Inhibition of S1P2 receptor
[3] = target: T2, Sphingosine 1-phosphate receptor 2; assay: Inhibition of S1P2 receptor at 25 uM
Summary of the method: (§2)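 Selectivity counter-screen reported as percentage of inhibition at a single 25 μM concentration, given as the mean of n = 3 determinations.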

[4] = target: Sphingosine 1-phosphate receptor 3 (Homo sapiens, UniProt Q99500); assay: Inhibition of S1P3 receptor at 25 uM; summary of the method: as §2
[5] = target: T3, Sphingosine 1-phosphate receptor 5 (Homo sapiens, UniProt Q9H228); assay: Inhibition of S1P5 receptor at 25 uM; summary of the method: as §2
[6] = target: T4, Sphingosine 1-phosphate receptor 1 (Homo sapiens, UniProt P21453); assay: Inhibition of S1P1 receptor at 25 uM; summary of the method: as §2
[7] = target: T4, Sphingosine 1-phosphate receptor 1; assay: Inhibition of S1P1 receptor
[8] = target: T3, Sphingosine 1-phosphate receptor 5; assay: Inhibition of S1P5 receptor
[9] = target: T5, Sphingosine 1-phosphate receptor 4 (Homo sapiens) (UniProt O95977); assay: Antagonist activity at S1P4 receptor in human U2OS cells expressing EDG6-linked GAL4-VP16 transcription factor via TEV protease site/beta-arrestin/TEV protease fusion protein and beta-lactamase reporter gene assessed as beta-lactamase expression up to 25 uM by FRET assay; assay type: functional, cell-based; summary of the method: as §1
T5 sequence (whole entry): T1 sequence (O95977 whole entry)

Chain of Sphingosine 1-phosphate receptor 3 (Q99500 whole entry): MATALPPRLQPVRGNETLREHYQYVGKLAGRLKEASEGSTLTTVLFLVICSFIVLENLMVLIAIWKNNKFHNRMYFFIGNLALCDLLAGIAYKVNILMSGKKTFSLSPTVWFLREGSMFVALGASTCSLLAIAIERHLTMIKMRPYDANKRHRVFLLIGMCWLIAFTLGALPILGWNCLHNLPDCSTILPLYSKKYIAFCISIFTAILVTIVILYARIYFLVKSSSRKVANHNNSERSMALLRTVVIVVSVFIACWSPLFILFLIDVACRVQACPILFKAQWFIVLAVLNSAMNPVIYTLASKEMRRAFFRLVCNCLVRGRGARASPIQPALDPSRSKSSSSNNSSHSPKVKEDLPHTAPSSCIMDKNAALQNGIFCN
T2 sequence (O95136 whole entry): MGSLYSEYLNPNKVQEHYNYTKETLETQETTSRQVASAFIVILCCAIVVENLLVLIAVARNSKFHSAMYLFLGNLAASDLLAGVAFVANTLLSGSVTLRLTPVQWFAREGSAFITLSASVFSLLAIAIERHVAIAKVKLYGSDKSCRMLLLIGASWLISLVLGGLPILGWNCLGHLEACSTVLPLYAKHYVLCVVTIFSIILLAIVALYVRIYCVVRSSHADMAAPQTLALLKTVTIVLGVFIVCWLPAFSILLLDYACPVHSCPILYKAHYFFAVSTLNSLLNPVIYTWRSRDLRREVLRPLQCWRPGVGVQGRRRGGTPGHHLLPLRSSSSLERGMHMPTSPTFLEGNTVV
T3 sequence (Q9H228 whole entry): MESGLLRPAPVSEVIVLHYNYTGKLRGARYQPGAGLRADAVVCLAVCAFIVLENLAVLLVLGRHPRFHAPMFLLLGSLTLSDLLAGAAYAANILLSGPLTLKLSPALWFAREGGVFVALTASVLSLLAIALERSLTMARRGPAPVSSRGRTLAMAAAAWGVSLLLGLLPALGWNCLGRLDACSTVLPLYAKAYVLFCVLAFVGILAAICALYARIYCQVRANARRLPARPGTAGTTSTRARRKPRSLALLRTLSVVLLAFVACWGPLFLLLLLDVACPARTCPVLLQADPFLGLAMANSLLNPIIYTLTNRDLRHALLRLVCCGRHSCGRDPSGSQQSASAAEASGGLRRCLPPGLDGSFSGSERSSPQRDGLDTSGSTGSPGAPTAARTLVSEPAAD
T4 sequence (P21453 whole entry): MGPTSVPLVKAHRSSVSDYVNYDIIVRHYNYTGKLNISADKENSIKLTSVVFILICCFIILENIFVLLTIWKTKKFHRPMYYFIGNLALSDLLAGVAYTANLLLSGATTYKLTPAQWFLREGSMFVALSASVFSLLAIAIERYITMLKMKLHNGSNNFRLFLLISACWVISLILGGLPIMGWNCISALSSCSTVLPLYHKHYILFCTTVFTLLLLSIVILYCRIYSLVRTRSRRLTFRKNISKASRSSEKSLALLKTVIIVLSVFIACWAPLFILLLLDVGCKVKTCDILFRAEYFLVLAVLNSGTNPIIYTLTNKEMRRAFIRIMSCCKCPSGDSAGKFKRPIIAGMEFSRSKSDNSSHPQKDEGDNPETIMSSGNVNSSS

## CC(=O)NCc1cc(C)c(NC(=O)c2ccc(-c3cc(Cl)ccc3Cl)o2)c(C)c1
[1]
  IC50: 94 nM

## Cc1ccc(S(C)(=O)=O)c(C)c1NC(=O)c1ccc(-c2cc(Cl)ccc2Cl)o1
[1]
  IC50: 302 nM

## Cc1cccc(CO)c1NC(=O)c1ccc(-c2cc(Cl)ccc2Cl)o1
[1]
  IC50: 573 nM

## COc1cccc(C)c1NC(=O)c1ccc(-c2cc(Cl)ccc2Cl)o1
[1]
  IC50: 163 nM

## Cc1cscc1-c1ccc(C(=O)Nc2c(C)cccc2C)o1
[1]
  IC50: 286 nM

## COc1cc(C)c(NC(=O)c2ccc(-c3cc(Cl)ccc3Cl)o2)c(C)c1
[1]
  IC50: 80 nM
[2]
  IC50: 2800 nM
[3]
  inhibition: 70%
[4]
  inhibition: 30%
[5]
  inhibition: 40%
[6]
  inhibition: 20%

## Cc1cc(CN)cc(C)c1NC(=O)c1ccc(-c2cc(Cl)ccc2Cl)o1
[7]
  IC50: 6400 nM
[1]
  IC50: 25 nM
[2]
  IC50: 3900 nM
[3]
  inhibition: 90%
[4]
  inhibition: 95%
[8]
  IC50: 5500 nM
[5]
  inhibition: 90%

## Cc1cccc(C)c1NC(=O)c1ccc(-c2cc(F)ccc2F)o1
[1]
  IC50: 308 nM

## Cc1cccc(C)c1NC(=O)c1ccc(-c2ccc(Cl)cc2Cl)o1
[1]
  IC50: 2000 nM

## Cc1cc(C)c(N(C)C(=O)c2ccc(-c3cc(Cl)ccc3Cl)o2)c(C)c1
[1]
  IC50: 8100 nM

## Cc1ccsc1-c1ccc(C(=O)Nc2c(C)cc(CO)cc2C)o1
[1]
  IC50: 34 nM
[3]
  inhibition: 90%
[4]
  inhibition: inactive
[5]
  inhibition: inactive
[6]
  inhibition: 80%

## Cc1cccc(C)c1N(C)C(=O)c1ccc(-c2ccco2)o1
[1]
  IC50: 130 nM

## Cc1cccc(Cl)c1NC(=O)c1ccc(-c2cc(Cl)ccc2Cl)o1
[1]
  IC50: 169 nM

## Cc1cccc(C)c1NC(=O)c1ccc(-c2ccsc2)o1
[1]
  IC50: 448 nM

## CCc1cccc(CC)c1NC(=O)c1ccc(-c2cc(Cl)ccc2Cl)o1
[1]
  IC50: 89 nM
[3]
  inhibition: inactive
[4]
  inhibition: inactive
[5]
  inhibition: inactive
[6]
  inhibition: inactive

## Cc1cc(OCC(N)=O)cc(C)c1NC(=O)c1ccc(-c2cc(Cl)ccc2Cl)o1
[1]
  IC50: 52 nM

## COc1ccc(C)c(NC(=O)c2ccc(-c3cc(Cl)ccc3Cl)o2)c1
[1]
  IC50: 931 nM

## CC(C)c1cccc(C(C)C)c1NC(=O)c1ccc(-c2cc(Cl)ccc2Cl)o1
[1]
  IC50: 105 nM

## Cc1cc(OCCO)cc(C)c1NC(=O)c1ccc(-c2cc(Cl)ccc2Cl)o1
[1]
  IC50: 44 nM
[2]
  IC50: 2400 nM
[3]
  inhibition: 90%
[4]
  inhibition: 70%
[5]
  inhibition: 60%
[6]
  inhibition: 35%

## Cc1ccc(C)c(-c2ccc(C(=O)Nc3c(C)cccc3C)o2)c1
[1]
  IC50: 64 nM

## COc1ccc(OC)c(-c2ccc(C(=O)N(C)c3c(C)cccc3C)o2)c1
[1]
  IC50: 513 nM

## CCc1cccc(C)c1NC(=O)c1ccc(-c2cc(Cl)ccc2Cl)o1
[1]
  IC50: 41 nM
[3]
  inhibition: 50%
[4]
  inhibition: 55%
[5]
  inhibition: 50%
[6]
  inhibition: inactive

## Cc1cccc(C)c1NC(=O)c1ccc(-c2c(C)cccc2C)o1
[9]
  inhibition: inactive

## Cc1cccc(C)c1NC(=O)c1ccc(-c2cc(C(F)(F)F)ccc2C(F)(F)F)o1
[9]
  inhibition: inactive

## Cc1ccsc1-c1ccc(C(=O)Nc2c(C)cc(O)cc2C)o1
[1]
  IC50: 46 nM
[3]
  inhibition: 80%
[4]
  inhibition: 10%
[5]
  inhibition: inactive
[6]
  inhibition: 75%

## O=C(c1ccc(-c2cc(Cl)ccc2Cl)o1)N1CCc2ccccc21
[9]
  inhibition: inactive

## COc1cccc(OC)c1NC(=O)c1ccc(-c2cc(Cl)ccc2Cl)o1
[1]
  IC50: 417 nM

## Cc1cccc(C)c1NC(=O)c1ccc(-c2cc(Cl)ccc2Cl)o1
[1]
  IC50: 78 nM
[8]
  IC50: 14000 nM

## Cc1cccc(C)c1NC(=O)c1ccc(-c2cccc(Cl)c2)o1
[1]
  IC50: 497 nM

## Cc1cc(C)c(NC(=O)c2ccc(-c3cc(Cl)ccc3Cl)o2)c(C)c1
[1]
  IC50: 63 nM

## Cc1cccc(C)c1N(C)C(=O)c1ccc(-c2cc(O)ccc2O)o1
[9]
  inhibition: inactive

## Cc1cc(CO)cc(C)c1NC(=O)c1ccc(-c2cc(Cl)ccc2Cl)o1
[1]
  IC50: 21 nM
[2]
  IC50: 3000 nM
[3]
  inhibition: 85%
[4]
  inhibition: 60%
[5]
  inhibition: 40%
[6]
  inhibition: 45%

## CC(=O)OCc1cc(C)c(NC(=O)c2ccc(-c3cc(Cl)ccc3Cl)o2)c(C)c1
[1]
  IC50: 34 nM

## Cc1cccc(C)c1NC(=O)c1ccc(-c2ccc(Cl)s2)o1
[1]
  IC50: 515 nM

## Cc1cc(CN(C)C)cc(C)c1NC(=O)c1ccc(-c2cc(Cl)ccc2Cl)o1
[1]
  IC50: 348 nM

## COc1ccc(NC(=O)c2ccc(-c3cc(Cl)ccc3Cl)o2)c(C)c1
[1]
  IC50: 589 nM

## Cc1ccsc1-c1ccc(C(=O)Nc2c(C)cccc2C)o1
[1]
  IC50: 93 nM
[2]
  IC50: 2600 nM
[4]
  inhibition: 20%
[5]
  inhibition: 40%
[6]
  inhibition: 95%

## Cc1cc(O)cc(C)c1NC(=O)c1ccc(-c2cc(Cl)ccc2Cl)o1
[7]
  IC50: 5300 nM
[1]
  IC50: 58 nM
[2]
  IC50: 2800 nM
[3]
  inhibition: 90%
[8]
  IC50: 3000 nM

## O=C(Nc1c(F)cccc1F)c1ccc(-c2cc(Cl)ccc2Cl)o1
[1]
  IC50: 6400 nM

## Cc1ccc(C)c(NC(=O)c2ccc(-c3cc(Cl)ccc3Cl)o2)c1
[1]
  IC50: 165 nM

## Cc1ccc2ccccc2c1NC(=O)c1ccc(-c2cc(Cl)ccc2Cl)o1
[1]
  IC50: 253 nM

## Cc1cccc(C)c1N(C)C(=O)c1ccc(-c2ccccc2Cl)o1
[1]
  IC50: 269 nM

## Cc1cc(-c2ccccc2)cc(C)c1NC(=O)c1ccc(-c2cc(Cl)ccc2Cl)o1
[1]
  IC50: 115 nM

## Cc1cccc(C)c1NC(=O)c1ccc(-c2cccs2)o1
[1]
  IC50: 118 nM

## Cc1cccc(C)c1NC(=O)c1ccc(-c2ccccc2)o1
[1]
  IC50: 575 nM
